esBAF inh = blocks esBAF chromatin remodeling in mouse ES cells; AID 602393; actives 2% (n = 350,000); Bmi1-luciferase knock-in reporter, 24 h; 100% = twice the neutral-well signal; reporter increase, % at 12.5 µM; in the data active = activation above about 40%; inconclusive = no clear call, values can overlap the other calls;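 note: 0% = median of the plate's neutral control wells and 100% = double that signal; a rise in the Bmi1 reporter signal indicates esBAF inhibition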
Cneo AK release = Cryptococcus neoformans lysis via adenylate kinase release; actives 0.2% (n = 360,000); AID 651654; lysis activity, % at 15 µM; C. neoformans lysis, adenylate kinase release luminescence, 4 h; normalised: neutral wells 0, clomiphene wells 100;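 active = mean lysis activity across replicates of at least 80%, whatever share of replicates individually reach that level; inactive = mean lysis activity below 80%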
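Assay system: Cryptococcus neoformans yeast cells / Dosing: single-point compound dose / Timing: 4 h at 37 °C static, read 1 h later / Measured by: luminescence of released adenylate kinase using an AK detection reagent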
ERAP1 HTS inh = inhibitors of human ERAP1 aminopeptidase. Q9NZ08. recombinant ERAP1, Leu-AMC fluorescence, 60 min. inhibition, % at 10.7 µM. actives 0.15% (n = 340,000). AID 652197;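 active = mean replicate inhibition of at least 30%, or all replicates individually reaching that 30% level; inactive = mean below 30% and not every replicate reaching it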;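 note: 0% = neutral control wells and 100% = L-leucinethiol positive control wells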
Env fusion inh = blocks HIV Env-driven cell-cell fusion; AID 651610; actives 1.1% (n = 360,000); inhibition, % at 12.3 µM; HeLa-JRFL Env/CEM21 cell fusion, luciferase;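 active = mean replicate inhibition score of at least 50 and every replicate individually at or above 50; inconclusive = only one of the two criteria met; inactive = mean below 50 and not all replicates reaching 50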;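 note: 0% = plate neutral controls and 100% = maraviroc near 300 nM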
MITF TRPM1 HTS = activators of MITF-driven TRPM1 promoter activity in SK-MEL-5 cells; activation, % at 12.5 µM; actives 0.75% (n = 300,000); SK-MEL-5 TRPM1-promoter luciferase, 24 h; % of positive control, neutral wells = 0;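 active = mean activation of at least 80% with every replicate also reaching 80%; inconclusive = mean reaches 80% but some replicate falls short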;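 note: 0% = neutral control wells and 100% = parthenolide positive control wells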
Wnt bcat act = activates Wnt/beta-catenin signaling in a reporter cell assay; AID 743398; activation, % at 9.35 µM; activator, plate reader; actives 1.2% (n = 300,000); in the data active = activation above about 30%, passing the limit was not always enough; inconclusive = no clear call, values can overlap the other calls;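 note: 0% = neutral control wells and 100% = positive control wells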
The depositor's hits bear a star; [ ] = dose if it differs, or a comment. This is a sample that favours compounds with a hit; in the whole collection about 3.5% have one here.

What do the screens show for `CC(=O)Nc1ccc(NC2=C/C(=N/S(=O)(=O)c3cccs3)c3ccccc3C2=O)cc1`?
ERAP1 HTS inh: 1; Env fusion inh: -8; MITF TRPM1 HTS: -102; Wnt bcat act: -13

How did CCc1ccc(C(=O)COC(=O)c2ccccc2OC)cc1 do in these assays?
Cneo AK release: -9; ERAP1 HTS inh: -4; Env fusion inh: -15; MITF TRPM1 HTS: 87*; Wnt bcat act: 50*

Results for CNc1cc(CSc2ccc(Cl)cc2)nc(C)n1 ?
esBAF inh: 52*; Cneo AK release: 2; ERAP1 HTS inh: 7; Env fusion inh: -47; MITF TRPM1 HTS: 80; Wnt bcat act: 10

Results for Cn1cnc(S(=O)(=O)N2C[C@H](O)COC[C@@H]3O[C@H](CC(=O)NCc4cc(F)cc(F)c4)CC[C@H]32)c1 ?
esBAF inh: 1; Cneo AK release: 1; ERAP1 HTS inh: -1

How did C[C@H]1CN([C@@H](C)CO)C(=O)c2c(c3ccccc3n2C)-c2ccccc2CO[C@H]1CN(C)S(=O)(=O)c1ccc(Cl)cc1 do in these assays?
esBAF inh: 4; Cneo AK release: -1; ERAP1 HTS inh: 1

What do the screens show for `CCC1CCCCN1C(=O)CSc1nnc(-c2ccc(Cl)cc2)o1` (stereo unspecified)?
esBAF inh: 23; Cneo AK release: 0; ERAP1 HTS inh: -1; Env fusion inh: 19; Wnt bcat act: 1

Results for CO[C@H]1CN(C)C(=O)c2ccc(NS(=O)(=O)c3ccc(-c4ccccc4)cc3)cc2OC[C@@H](C)NC[C@H]1C ?
esBAF inh: 3; Cneo AK release: -1; ERAP1 HTS inh: -2

What do the screens show for `O=C(C[C@H]1C[C@@H]2c3cc(NC(=O)Nc4ccccc4F)ccc3O[C@@H]2[C@H](CO)O1)NCc1ccc(Oc2ccccc2)cc1`?
esBAF inh: -3; Cneo AK release: -9; ERAP1 HTS inh: 4; Env fusion inh: -4[16.7 µM]

Results for O=C(c1ccccc1)c1cnc(-c2ccc(Cl)cc2)s1 ?
esBAF inh: 39; Cneo AK release: -3; Env fusion inh: -319; Wnt bcat act: 40*

Results for COc1ccccc1C#Cc1cnc2c(c1)C(=O)N([C@@H](C)CO)C[C@H](C)[C@@H](CN(C)C(C)=O)O2 ?
esBAF inh: -3; Cneo AK release: 0; ERAP1 HTS inh: 2; Env fusion inh: 18[16.7 µM]

What do the screens show for `O=[N+]([O-])c1cccc(-c2noc(-c3cccs3)n2)c1`?
ERAP1 HTS inh: 1; Env fusion inh: -302; MITF TRPM1 HTS: 49; Wnt bcat act: 48*

What do the screens show for `O=C(N/N=C/c1ccc(F)cc1)c1ccccc1`?
ERAP1 HTS inh: 2; Env fusion inh: -40; MITF TRPM1 HTS: 51; Wnt bcat act: 34*

How did O=C(Nc1ccc(N2CCOCC2)c(Cl)c1)c1ccc(-n2cnnc2)cc1 do in these assays?
esBAF inh: -6; Cneo AK release: 0; ERAP1 HTS inh: -1; Env fusion inh: inconclusive; MITF TRPM1 HTS: -9; Wnt bcat act: -5

Results for Nc1nc(N)nc(-c2ccc(Cl)c(Cl)c2)n1 ?
esBAF inh: 32; Cneo AK release: 1; ERAP1 HTS inh: 6; Env fusion inh: 28; MITF TRPM1 HTS: 71; Wnt bcat act: 38*

Results for CN(C)c1ccc(NC(=O)c2ccc(Cn3cc([N+](=O)[O-])cn3)cc2)cc1 ?
esBAF inh: 57*; Cneo AK release: -1; ERAP1 HTS inh: 4; Env fusion inh: -1; MITF TRPM1 HTS: 44; Wnt bcat act: -1

Results for COc1cccc(S(=O)(=O)N2C[C@H](O)COC[C@@H]3O[C@H](CC(=O)Nc4ccccc4)CC[C@H]32)c1 ?
esBAF inh: 9; Cneo AK release: 1; ERAP1 HTS inh: 0; Env fusion inh: 4[16.7 µM]

What do the screens show for `Cc1cccc(-n2ncc3c(NCc4cccs4)ncnc32)c1`?
esBAF inh: 56*; Cneo AK release: -4; MITF TRPM1 HTS: inconclusive

How did COc1ccc(-c2cc(-c3ccc(OC)cc3)[nH]n2)cc1 do in these assays?
esBAF inh: 64*; Cneo AK release: -2; Env fusion inh: -81; MITF TRPM1 HTS: inconclusive; Wnt bcat act: 49*

What do the screens show for `CCSc1ccc(-c2cccc([N+](=O)[O-])c2)nn1`?
esBAF inh: 49*; Cneo AK release: 0; ERAP1 HTS inh: 2; Env fusion inh: -3; MITF TRPM1 HTS: 75; Wnt bcat act: 28

How did C[C@@H]1CN([C@H](C)CO)C(=O)c2cc(-c3ccncc3)cnc2O[C@@H]1CN(C)C(=O)C1CC1 do in these assays?
esBAF inh: 6; Env fusion inh: -14[16.7 µM]

What do the screens show for `O=C(COc1ccc(Cl)cc1[N+](=O)[O-])NC1CCCCC1`?
esBAF inh: 101*; ERAP1 HTS inh: 3; Env fusion inh: -58; MITF TRPM1 HTS: 62; Wnt bcat act: 0

What do the screens show for `C[C@@H]1CCCCO[C@H](CN(C)C(=O)Nc2ccccc2)[C@@H](C)CN([C@@H](C)CO)C(=O)c2cc(NC(=O)c3ccccc3)ccc2O1`?
esBAF inh: -1; Cneo AK release: -2; ERAP1 HTS inh: 1; Env fusion inh: -52[16.7 µM]

Results for O=C(c1cccnc1)N1CCC(Oc2ccc(C(=O)N3CCCC(O)C3)cc2)CC1 (stereo unspecified) ?
esBAF inh: 2; Cneo AK release: 111*; ERAP1 HTS inh: 12; Env fusion inh: -4; MITF TRPM1 HTS: 0; Wnt bcat act: 1

What do the screens show for `Cc1noc(C)c1NC(=O)N[C@H]1CC[C@@H](CC(=O)Nc2ccc(-c3ccccc3)cc2)O[C@@H]1CO`?
esBAF inh: -16; Cneo AK release: -3; ERAP1 HTS inh: 4; Env fusion inh: 22[16.7 µM]

Results for Oc1ccc(CN2CCc3ccccc3C2)c2cccnc12 ?
esBAF inh: -48; Cneo AK release: 0; Env fusion inh: 62*; MITF TRPM1 HTS: -68

Results for Cc1noc(C)c1S(=O)(=O)Nc1cccc2c1O[C@H](CN(C)S(=O)(=O)c1cn(C)cn1)[C@H](C)CN([C@H](C)CO)C2=O ?
esBAF inh: 0; Cneo AK release: -8; ERAP1 HTS inh: 3

How did CC(C)(C)c1ccc(C(=O)NCCC(=O)N2CCCC2)cc1 do in these assays?
esBAF inh: 47*; Cneo AK release: 0; ERAP1 HTS inh: 0; Env fusion inh: -37; MITF TRPM1 HTS: 75; Wnt bcat act: 26

Results for CCNC(=O)CSc1nnc(CN2CCCCCC2=O)n1-c1ccccn1 ?
ERAP1 HTS inh: -3; Env fusion inh: 4; MITF TRPM1 HTS: 15; Wnt bcat act: -1

How did O=[N+]([O-])c1cc(-c2n(-c3ccccn3)c3ccccc3[n+]2-c2ccccn2)ccc1Cl do in these assays?
Cneo AK release: 6; ERAP1 HTS inh: 2; Env fusion inh: 64*; MITF TRPM1 HTS: 0; Wnt bcat act: 0

How did Cc1ccc(C(=O)N/N=C/c2ccoc2)cc1C do in these assays?
esBAF inh: 50*; Cneo AK release: -1; ERAP1 HTS inh: -1; Env fusion inh: -25; MITF TRPM1 HTS: 18; Wnt bcat act: -1

Source: PubChem (Broad Institute)
